Source: PubChem BioAssay
The list is a sample of the results.
HKDC1 activator = activators of human hexokinase HKDC1; Q2TB90; recombinant HKDC1, G6PDH/diaphorase resazurin fluorescence; stronger effect = lower value; activity change, negative = activation, % at 20 µM; hit rate 0.056% among 340,000; AID 493187;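 active = activation of 40% or more at 20 µM, a change of -40% or lower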
Target sequence (Q2TB90 whole entry, looked up): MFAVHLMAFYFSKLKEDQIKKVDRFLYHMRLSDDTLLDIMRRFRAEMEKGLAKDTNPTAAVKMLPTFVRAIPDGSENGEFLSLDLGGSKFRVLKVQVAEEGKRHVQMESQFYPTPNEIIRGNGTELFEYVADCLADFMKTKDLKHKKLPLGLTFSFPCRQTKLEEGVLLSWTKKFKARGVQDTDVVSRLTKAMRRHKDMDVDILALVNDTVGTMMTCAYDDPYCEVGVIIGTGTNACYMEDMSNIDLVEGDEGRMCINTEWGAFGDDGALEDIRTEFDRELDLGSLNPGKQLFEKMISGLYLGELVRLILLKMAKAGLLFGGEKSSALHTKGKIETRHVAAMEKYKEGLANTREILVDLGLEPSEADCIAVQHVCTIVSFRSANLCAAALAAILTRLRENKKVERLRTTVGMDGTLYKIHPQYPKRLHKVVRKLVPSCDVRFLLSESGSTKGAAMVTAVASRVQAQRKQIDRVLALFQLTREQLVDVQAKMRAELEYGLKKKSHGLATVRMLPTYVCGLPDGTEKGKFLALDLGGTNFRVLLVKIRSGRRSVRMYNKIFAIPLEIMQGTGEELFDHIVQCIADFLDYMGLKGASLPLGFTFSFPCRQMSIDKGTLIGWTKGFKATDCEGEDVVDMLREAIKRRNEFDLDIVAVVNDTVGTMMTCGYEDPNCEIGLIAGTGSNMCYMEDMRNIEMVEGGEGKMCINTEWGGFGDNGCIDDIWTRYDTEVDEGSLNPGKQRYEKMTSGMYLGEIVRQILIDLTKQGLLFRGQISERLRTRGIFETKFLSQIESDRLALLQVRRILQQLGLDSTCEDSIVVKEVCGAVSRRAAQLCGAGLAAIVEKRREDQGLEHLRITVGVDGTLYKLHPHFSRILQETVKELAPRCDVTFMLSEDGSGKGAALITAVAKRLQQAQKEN
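Material – in-house human HKDC1 enzyme, G6PDH and diaphorase coupling enzymes · Input – HKDC1 at 5 µg/mL final · Buffer or medium – pH 8.0 Tris with MgCl2 · Dosing – single compound dose of 20 µM, 1% DMSO final · Incubation – 90 min, room temperature · Technique – resorufin fluorescence from 100 µM resazurin, NADP 1 mM, Ex 525/Em 613 nm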
Starred values were filed as active, the others as inactive.

`CCOc1ccc(S(=O)(=O)Nc2cc(SCC(=O)O)c(O)c3ccccc23)cc1` gave HKDC1 activator 60.
O=NNc1nc2ccccc2n1Cc1ccccc1 was read as HKDC1 activator -40*.
`O=C(O)c1ccccc1-c1c2cc(I)c(=O)c(I)c-2oc2c(I)c(O)c(I)cc12` gave HKDC1 activator 69.
Screening CCOC(=O)c1c(C)sc2c1N(C(=O)CCl)c1cc(Cl)ccc1S2 returned HKDC1 activator 45.
CC(C)c1nc2oc3c(=O)[nH]cnc3c2c2c1COC(C)(C)C2 was read as HKDC1 activator 36.
`O=C1C(Cl)=C(N2CCN(c3ccccc3[N+](=O)[O-])CC2)C(=O)c2ccccc21` gave HKDC1 activator 40.
For CCc1ccc(S(=O)(=O)Nc2cc(SCC(=O)O)c(O)c3ccccc23)cc1 the results were HKDC1 activator 54.
`Cc1nn(-c2ccccc2)c(Cl)c1CN(C(=O)CCl)c1ccc(Cl)cc1` gave HKDC1 activator 38.
CCC(C)(C)NC(=O)C1CCC(CNS(=O)(=O)c2cccc3nsnc23)CC1 (centres undefined) was read as HKDC1 activator 51.
COc1ccc(-c2cc(C(=O)NNC(=S)NC(=O)c3c(-c4ccccc4)noc3C)[nH]n2)cc1 was read as HKDC1 activator -46*.
For CN(C)C(=O)/C(C#N)=C\c1cc(Br)c(Sc2ccc(Cl)cc2)o1 the results were HKDC1 activator 35.
For Cc1ccc(S(=O)(=O)N2CCN(C(=O)CN3C(=O)NC4(CCCCC4)C3=O)CC2)c(C)c1 the results were HKDC1 activator 38.
`Cc1onc(-c2ccccc2)c1C(=O)NNC(=S)NC(=O)c1ccc(Br)cc1` gave HKDC1 activator -51*.
`Cc1ccccc1NC1=C/C(=N\S(=O)(=O)c2ccc(C(=O)O)cc2)c2ccccc2C1=O` gave HKDC1 activator 70.
For Cn1cnnc1SC1c2cccc3cccc(c23)C1NS(=O)(=O)c1ccccc1 (centres undefined) the results were HKDC1 activator -49*.
Screening Nc1nc(N2CCN(c3ccccn3)CC2)nc2ccccc12 returned HKDC1 activator -58*.
COc1ccc(C2=NNC(=Nc3cc(S(=O)(=O)N(C)C)ccc3C)SC2)c(OC)c1 was read as HKDC1 activator -125*.
CCCC(NC(=O)Cc1c(C)c2cc3c(C)c(C)oc3c(C)c2oc1=O)C(=O)N[C@@H](Cc1ccccc1)C(=O)O (some centres undefined) was read as HKDC1 activator 52.
Screening CC1=NOC(=O)/C1=C\c1ccc(-c2cccc(Cl)c2)o1 returned HKDC1 activator 38.
Cc1ccc(C(=O)c2coc3c2C(=O)C(=O)c2ccccc2-3)cc1 was read as HKDC1 activator 57.
For O=C1NN(c2cccc(Br)c2)C(=O)/C1=C/c1ccc(-c2cc([N+](=O)[O-])ccc2O)o1 the results were HKDC1 activator 62.
Screening CCCc1nc2oc3c(NCCOCCO)ncnc3c2c2c1COC(C)(C)C2 returned HKDC1 activator 39.
Screening Cc1nc2c(O)c3c(c(O)c2nc1C)C1C=CC3CC1 returned HKDC1 activator 82.
For COc1ccc(NC(=O)CSc2ccc(-c3ccco3)nn2)cc1OC the results were HKDC1 activator 43.
Cc1ccc(S(=O)(=O)/N=C2/C=C(Sc3ncn[nH]3)C(=O)c3ccccc32)cc1 was read as HKDC1 activator 69.
Cc1cccc2c(N=NC(=O)c3ccc(NS(=O)(=O)c4cccs4)cc3)c(O)[nH]c12 was read as HKDC1 activator 36.
For Clc1ccc(N=c2ssnc2Cl)nc1 the results were HKDC1 activator -194*.
`CC(C)(C)c1c(Cl)c(O)c(-c2ccccc2)c(=O)n1-c1ccccc1` gave HKDC1 activator 36.
O=c1cc(O)c2sc(Nc3ccc(F)c(Cl)c3)nc2[nH]1 was read as HKDC1 activator 46.
`CCOc1ccc(/C=C2/SC(=S)N(CCC(=O)Nc3ccc(C(=O)O)cc3)C2=O)cc1` gave HKDC1 activator 43.
CCN(CC)Cc1cc(O)c(CN(CC)CC)cc1O was read as HKDC1 activator 47.
`Cc1ccc(S(=O)(=O)/N=C2\C=C(Nc3cccc(C(=O)O)c3)C(=O)c3ccccc32)c(C)c1` gave HKDC1 activator 39.
For O=C(O)c1ccccc1NS(=O)(=O)c1ccc(N/N=C/c2cccc(O)c2O)c([N+](=O)[O-])c1 the results were HKDC1 activator 36.
Cc1ccc(C2=NN=C(NC(=O)CSc3nncn3C)SC2)cc1 was read as HKDC1 activator -144*.
Cc1cccc(/C=C/C(=O)c2ccc([N+](=O)[O-])o2)c1 was read as HKDC1 activator 50.
For O=C1C=C(Nc2ccc(F)cc2)c2ccccc2C1=O the results were HKDC1 activator 42.
Screening O=[N+]([O-])c1ccc(Sc2nc3ccccc3o2)c([N+](=O)[O-])c1 returned HKDC1 activator 35.
For O=c1c2ccccc2nc(/C=C/c2cccnc2)n1Cc1ccccc1 the results were HKDC1 activator 81.
For O=C(O)c1[nH]c2ccccc2c1C(c1cc(Cl)cc([N+](=O)[O-])c1O)c1c(C(=O)O)[nH]c2ccccc12 the results were HKDC1 activator 38.
For COc1cc(N=c2ssnc2Cl)cc(OC)c1OC the results were HKDC1 activator -100*.
Screening CC(NC1=CC(=O)c2cccnc2C1=O)C(O)c1ccccc1 (centres undefined) returned HKDC1 activator 46.
